Source: ChEMBL document CHEMBL3044971, “Dialkoxybenzene and dialkoxyallylbenzene feeding and oviposition deterrents against the cabbage looper, Trichoplusia ni: potential insect behavior control agents” (J Agric Food Chem, 2010)

The molecules below were run on Trichoplusia ni (assay: Feeding deterrent activity against freshly molted third-instar larval stage of Trichoplusia ni (cabbage looper) in compound pretreated cabbage leaves after 3 to 5 hr by leaf disk choice bioassay). Settings: not given.
Type: functional, organism-based
Summary of the method: (§1)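 Leaf-disk choice test on greenhouse cabbage (Stonehead) leaves from 5-6-week plants. Freshly molted third-instar T. ni from a diet-reared colony (>50 generations) were starved 4-5 h. One disk had 10 μL test solution painted on each side, the other carrier solvent only. There were 25 larvae per treatment. Run ended at ~50% control disk eaten (3-5 h). Deterrence = (C−T)/(C+T)×100 from consumed areas.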

| SMILES | DC50 [microg/cm2] |
| --- | --- |
| C=CCc1cc(OCCCC)ccc1OCC | 22 |
| C=CCc1c(OC)cccc1OCCC | 14 |
| CC(C)CCOc1ccc2c(c1)CC(C)O2 (configuration not stated) | 16 |
| CCCCOc1ccc2c(c1)CC(C)O2 (configuration not stated) | 16 |
| CCCOc1ccc2c(c1)CC(C)O2 (configuration not stated) | 16 |
| CCOc1ccc2c(c1)CC(C)O2 (configuration not stated) | 16 |
| COc1ccc2c(c1)CC(C)O2 (configuration not stated) | 16 |
| C=CCc1cc(OC)ccc1OCCC | 9.4 |
| C=CCc1cc(OCCC(C)C)ccc1OCC | 22 |
| C=CCc1cc(OCCC)ccc1OCC | 22 |
| C=CCc1cc(OC)ccc1OCC | 22 |
| C=CCc1cc(OCC)ccc1OCC | 22 |
| C=CCc1cc(OCCCC)ccc1O | 57 |
| C=CCc1cc(OCCC(C)C)ccc1O | 57 |
| C=CCc1cc(OCC)ccc1O | 57 |
| C=CCc1cc(OCCC)ccc1O | 57 |
| C=CCc1cc(OC)ccc1O | 57 |
| C=CCc1cccc(OCCCC)c1O | 20.6 |
| C=CCc1cccc(OCCC(C)C)c1O | 20.6 |
| C=CCc1cccc(OCC)c1O | 20.6 |
| C=CCc1cccc(OCCC)c1O | 20.6 |
| C=CCc1cccc(OC)c1O | 20.6 |
| C=CCOc1cccc(OC)c1 | 34 |
| C=CCOc1cccc(OCC=C)c1 | 20 |
| C=CCOc1ccc(OCC)cc1 [1-allyloxy-4-ethoxybenzene] | 30 |
| C=CCOc1ccc(OCCC)cc1 [1-allyloxy-4-propoxybenzene] | 0.5 |
| C=CCc1ccc(O)c(OC)c1 [EUGENOL] | 56 |
| C=CCc1ccc(OC)c(OC)c1 [METHYLEUGENOL] | 26 |

These molecules were tested on Trichoplusia ni (assay: Oviposition deterrent activity against adult female Trichoplusia ni (cabbage looper) moths introduced along with male moths into oviposition cage containing compound pretreated cabbage leaves assessed as eggs laying on the leaf disks at 0.25% after 48 hr). Settings: not given.
Type: functional
Summary of the method: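 Choice test: one male and one female moth were caged with a control and a treated cabbage leaf (~100-110 cm²). Each side was sprayed with 0.5 mL MeOH or methanolic test solution at 0.25%. Values are mean ± SE, N = 35-40.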

| SMILES | Activity [%] |
| --- | --- |
| C=CCc1cc(OCCCC)ccc1OCC | 64 |
| C=CCc1c(OC)cccc1OCCC | 17 |
| CC(C)CCOc1ccc2c(c1)CC(C)O2 (configuration not stated) | -12 |
| CCCCOc1ccc2c(c1)CC(C)O2 (configuration not stated) | -12 |
| CCCOc1ccc2c(c1)CC(C)O2 (configuration not stated) | -12 |
| CCOc1ccc2c(c1)CC(C)O2 (configuration not stated) | -12 |
| COc1ccc2c(c1)CC(C)O2 (configuration not stated) | -12 |
| C=CCc1cc(OCCC(C)C)ccc1OCCCC | -14 |
| C=CCc1cc(OCCCC)ccc1OCCCC | -14 |
| C=CCc1cc(OCC)ccc1OCCCC | -14 |
| C=CCc1cc(OCCC)ccc1OCCCC | -14 |
| C=CCc1cc(OC)ccc1OCCCC | -14 |
| C=CCc1cc(OC)ccc1OCCC | 7 |
| C=CCc1cc(OCCC(C)C)ccc1OCC | 64 |
| C=CCc1cc(OCCC)ccc1OCC | 64 |
| C=CCc1cc(OC)ccc1OCC | 64 |
| C=CCc1cc(OCC)ccc1OCC | 64 |
| C=CCc1cc(OCCCC)ccc1O | 51 |

| SMILES | Activity [%] |
| --- | --- |
| C=CCc1cc(OCCC(C)C)ccc1O | 51 |
| C=CCc1cc(OCC)ccc1O | 51 |
| C=CCc1cc(OCCC)ccc1O | 51 |
| C=CCc1cc(OC)ccc1O | 51 |
| C=CCc1cccc(OCCCC)c1O | 7 |
| C=CCc1cccc(OCCC(C)C)c1O | 7 |
| C=CCc1cccc(OCC)c1O | 7 |
| C=CCc1cccc(OCCC)c1O | 7 |
| C=CCc1cccc(OC)c1O | 7 |
| C=CCOc1cccc(OCCC(C)C)c1 | 10 |
| C=CCOc1cccc(OC)c1 | 9 |
| C=CCOc1cccc(OCC=C)c1 | 26 |
| C=CCOc1ccccc1OCCC(C)C | 26 |
| C=CCOc1ccc(OCC)cc1 [1-allyloxy-4-ethoxybenzene] | 17 |
| C=CCOc1ccc(OCCC(C)C)cc1 [1-allyloxy-4-isopentoxybenzene] | -25 |
| C=CCOc1ccc(OCCC)cc1 [1-allyloxy-4-propoxybenzene] | 21 |
| C=CCOc1cccc(O)c1 [3-(ALLYLOXY)PHENOL] | 5 |
| C=CCc1ccc(OC)c(OC)c1 [METHYLEUGENOL] | -22 |

What follows are molecules tested on Trichoplusia ni. Settings: in vivo, 24 h.

| SMILES | mortality [%] |
| --- | --- |
| C=CCc1cc(OCCCC)ccc1OCC | 3.3 |
| C=CCc1cccc(OCCC(C)C)c1OCCC(C)C | 7 |
| CC(C)CCOc1ccc2c(c1)CC(C)O2 (configuration not stated) | 1 |
| CCCCOc1ccc2c(c1)CC(C)O2 (configuration not stated) | 1 |
| CCCOc1ccc2c(c1)CC(C)O2 (configuration not stated) | 1 |
| CCOc1ccc2c(c1)CC(C)O2 (configuration not stated) | 1 |
| COc1ccc2c(c1)CC(C)O2 (configuration not stated) | 1 |
| C=CCc1cc(OC)ccc1OCCC | 6.4 |
| C=CCc1cc(OCCC(C)C)ccc1OCC | 3.3 |
| C=CCc1cc(OCCC)ccc1OCC | 3.3 |
| C=CCc1cc(OC)ccc1OCC | 3.3 |
| C=CCc1cc(OCC)ccc1OCC | 3.3 |
| C=CCc1cc(OCCCC)ccc1O | 3.3 |
| C=CCc1cc(OCCC(C)C)ccc1O | 3.3 |
| C=CCc1cc(OCC)ccc1O | 3.3 |
| C=CCc1cc(OCCC)ccc1O | 3.3 |
| C=CCc1cc(OC)ccc1O | 3.3 |
| C=CCOc1c(CC=C)cccc1OCCCC | 7 |
| C=CCOc1c(CC=C)cccc1OCCC(C)C | 7 |
| C=CCOc1c(CC=C)cccc1OCCC | 7 |
| C=CCOc1c(CC=C)cccc1OC | 7 |
| C=CCOc1c(CC=C)cccc1OCC | 7 |

| SMILES | mortality [%] |
| --- | --- |
| C=CCc1cccc(OCCCC)c1OCCC(C)C | 7 |
| C=CCc1cccc(OCCC)c1OCCC(C)C | 7 |
| C=CCc1cccc(OC)c1OCCC(C)C | 7 |
| C=CCc1cccc(OCC)c1OCCC(C)C | 7 |
| C=CCc1cccc(OCCCC)c1OCCCC | 1 |
| C=CCc1cccc(OCCC(C)C)c1OCCCC | 1 |
| C=CCc1cccc(OCCC)c1OCCCC | 1 |
| C=CCc1cccc(OC)c1OCCCC | 1 |
| C=CCc1cccc(OCC)c1OCCCC | 1 |
| C=CCc1cccc(OCCCC)c1OCCC | 47 |
| C=CCc1cccc(OCCC(C)C)c1OCCC | 47 |
| C=CCc1cccc(OCCC)c1OCCC | 47 |
| C=CCc1cccc(OC)c1OCCC | 47 |
| C=CCc1cccc(OCC)c1OCCC | 47 |
| C=CCc1cccc(OCCCC)c1O | 17 |
| C=CCc1cccc(OCCC(C)C)c1O | 17 |
| C=CCc1cccc(OCC)c1O | 17 |
| C=CCc1cccc(OCCC)c1O | 17 |
| C=CCc1cccc(OC)c1O | 17 |
| C=CCOc1cccc(OC)c1 | 33 |
| C=CCOc1cccc(OCC=C)c1 | 13 |
| C=CCc1ccc(O)c(OC)c1 [EUGENOL] | 30 |

The molecules below were run on Trichoplusia ni (assay: Feeding deterrent activity against freshly molted third-instar larval stage of Trichoplusia ni (cabbage looper) in compound pretreated cabbage leaves at 50 ug/cm2 after 3 to 5 hr by leaf disk choice bioassay). Settings: not given.
Type: functional
Summary of the method: as §1

| SMILES | Activity [%] |
| --- | --- |
| C=CCc1cc(OCCCC)ccc1OCC | 66 |
| C=CCc1cccc(OCCC(C)C)c1OCCC(C)C | 22 |
| C=CCc1c(OC)cccc1OCCC | 100 |
| CC(C)CCOc1ccc2c(c1)CC(C)O2 (configuration not stated) | 100 |
| CCCCOc1ccc2c(c1)CC(C)O2 (configuration not stated) | 100 |
| CCCOc1ccc2c(c1)CC(C)O2 (configuration not stated) | 100 |
| CCOc1ccc2c(c1)CC(C)O2 (configuration not stated) | 100 |
| COc1ccc2c(c1)CC(C)O2 (configuration not stated) | 100 |
| C=CCOc1ccc(OCCC(C)C)cc1CC=C | 29 |
| C=CCOc1ccc(OCCCC)cc1CC=C | 29 |
| C=CCOc1ccc(OCCC)cc1CC=C | 29 |
| C=CCOc1ccc(OCC)cc1CC=C | 29 |
| C=CCOc1ccc(OC)cc1CC=C | 29 |
| C=CCc1cc(OCCC(C)C)ccc1OCCCC | 23 |
| C=CCc1cc(OCCCC)ccc1OCCCC | 23 |
| C=CCc1cc(OCC)ccc1OCCCC | 23 |
| C=CCc1cc(OCCC)ccc1OCCCC | 23 |
| C=CCc1cc(OC)ccc1OCCCC | 23 |
| C=CCc1cc(OC)ccc1OCCC | 92 |
| C=CCc1cc(OCCC(C)C)ccc1OCC | 66 |

| SMILES | Activity [%] |
| --- | --- |
| C=CCc1cc(OCCC)ccc1OCC | 66 |
| C=CCc1cc(OC)ccc1OCC | 66 |
| C=CCc1cc(OCC)ccc1OCC | 66 |
| C=CCc1cc(OCCCC)ccc1O | 51 |
| C=CCc1cc(OCCC(C)C)ccc1O | 51 |
| C=CCc1cc(OCC)ccc1O | 51 |
| C=CCc1cc(OCCC)ccc1O | 51 |
| C=CCc1cc(OC)ccc1O | 51 |
| C=CCOc1c(CC=C)cccc1OCCCC | 22 |
| C=CCOc1c(CC=C)cccc1OCCC(C)C | 22 |
| C=CCOc1c(CC=C)cccc1OCCC | 22 |
| C=CCOc1c(CC=C)cccc1OC | 22 |
| C=CCOc1c(CC=C)cccc1OCC | 22 |
| C=CCc1cccc(OCCCC)c1OCCC(C)C | 22 |
| C=CCc1cccc(OCCC)c1OCCC(C)C | 22 |
| C=CCc1cccc(OC)c1OCCC(C)C | 22 |
| C=CCc1cccc(OCC)c1OCCC(C)C | 22 |
| C=CCc1cccc(OCCCC)c1OCCCC | 6 |
| C=CCc1cccc(OCCC(C)C)c1OCCCC | 6 |
| C=CCc1cccc(OCCC)c1OCCCC | 6 |

| SMILES | Activity [%] |
| --- | --- |
| C=CCc1cccc(OC)c1OCCCC | 6 |
| C=CCc1cccc(OCC)c1OCCCC | 6 |
| C=CCc1cccc(OCCCC)c1OCCC | 31 |
| C=CCc1cccc(OCCC(C)C)c1OCCC | 31 |
| C=CCc1cccc(OCCC)c1OCCC | 31 |
| C=CCc1cccc(OC)c1OCCC | 31 |
| C=CCc1cccc(OCC)c1OCCC | 31 |
| C=CCc1cccc(OCCCC)c1O | 100 |
| C=CCc1cccc(OCCC(C)C)c1O | 100 |
| C=CCc1cccc(OCC)c1O | 100 |
| C=CCc1cccc(OCCC)c1O | 100 |
| C=CCc1cccc(OC)c1O | 100 |
| C=CCOc1cccc(OC)c1 | 66 |
| C=CCOc1cccc(OCC=C)c1 | 97 |
| C=CCOc1ccc(OCC)cc1 [1-allyloxy-4-ethoxybenzene] | 73 |
| C=CCOc1ccc(OCCC)cc1 [1-allyloxy-4-propoxybenzene] | 100 |
| C=CCOc1cccc(O)c1 [3-(ALLYLOXY)PHENOL] | 36 |
| C=CCc1ccc(O)c(OC)c1 [EUGENOL] | 44 |
| C=CCc1ccc(OC)c(OC)c1 [METHYLEUGENOL] | 64 |
